Data: ChEMBL document CHEMBL1124112, “Indoline analogues of idazoxan: potent alpha 2-antagonists and alpha 1-agonists” (J Med Chem, 1988)

Key:
Rattus norvegicus [1] = assay: In vivo dose required to inhibit vas deferens contraction by 25% after pretreatment with prazosin in pithed rats. (prejunctional); assay type: functional
Summary of the method: (§1)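 Pithed rats pretreated with prazosin (1 mg/kg). Compound given iv in cumulative doses. ED25 is the dose (μg/kg) inhibiting vas deferens contraction by 25%. Separate groups of rats (n = 4-6).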

Rattus norvegicus [2] = assay: In vivo ED40 is the raising diastolic blood pressure by 40 mm Hg in pithed rats. (postjunctional); assay type: functional; details: Artery
Summary of the method: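 Pithed rats, compound given iv in cumulative doses. ED40 is the dose (μg/kg) raising diastolic blood pressure by 40 mmHg. Separate groups of rats (n = 4-6).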

[3] = test system: Adrenergic receptor alpha-2 (Rattus norvegicus); assay: Agonism at alpha-2 adrenergic receptor, determined as dose required to produce a two fold shift of the cumulative dose-response curve to UK-14304 on the twitch response in rat vas deferens.
Rattus norvegicus [4] = assay: In vivo antagonist dose producing two fold shift of cirazoline in pithed rats. (postjunctional);AG- agonist; assay type: functional, organism-based; details: filed as agonist
Summary of the method: (§2)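 Pithed rats, iv. Antagonist given before a cumulative dose-response curve to cirazoline on diastolic blood pressure. DR2 is the antagonist dose (μg/kg) giving a twofold rightward shift. Separate groups of rats (n = 4-6).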

[5] = molecular target: Adrenergic receptor alpha-1 (Rattus norvegicus) (UniProt P15823+P23944+P43140); assay: Agonism at alpha-1 adrenergic receptor, determined as the dose required to produce a two fold shift of the cirazoline on diastolic blood pressure.; assay type: functional, tissue-based; details: Artery
[6] = molecular target: T1, Adrenergic receptor alpha-2 (Rattus norvegicus) (UniProt P22086+P19328+P22909); assay: Antagonist potency towards alpha-2 adrenergic receptor determined as the dose required to produce a two fold shift of the dose-response curve to UK-14304 on the twitch response of the vas deferens (in vitro);AG- agonist; assay type: functional, tissue-based; details: filed as agonist
[7] = molecular target: T2, Adrenergic receptor alpha-1 (Rattus norvegicus, UniProt P15823+P23944+P43140); assay: Inhibition of saturable binding of [3H]prazosin to alpha1-site in rat cerebral cortical membranes.; assay type: cell membranes, Membrane
T2 sequence (P15823 whole entry): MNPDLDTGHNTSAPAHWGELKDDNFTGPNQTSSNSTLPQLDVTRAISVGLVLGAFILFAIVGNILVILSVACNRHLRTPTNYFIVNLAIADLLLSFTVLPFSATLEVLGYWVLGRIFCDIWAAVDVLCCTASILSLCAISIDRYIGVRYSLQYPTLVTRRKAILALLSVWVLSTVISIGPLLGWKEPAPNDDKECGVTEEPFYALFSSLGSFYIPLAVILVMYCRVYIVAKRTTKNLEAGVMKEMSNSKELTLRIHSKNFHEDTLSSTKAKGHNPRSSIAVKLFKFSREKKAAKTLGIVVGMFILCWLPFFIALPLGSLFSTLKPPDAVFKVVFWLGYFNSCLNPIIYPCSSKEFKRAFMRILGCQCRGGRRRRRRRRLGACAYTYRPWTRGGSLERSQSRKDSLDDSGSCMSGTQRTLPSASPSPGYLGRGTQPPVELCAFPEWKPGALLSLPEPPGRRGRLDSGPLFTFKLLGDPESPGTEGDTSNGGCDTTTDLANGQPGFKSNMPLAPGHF
T2 sequence (P23944 whole entry): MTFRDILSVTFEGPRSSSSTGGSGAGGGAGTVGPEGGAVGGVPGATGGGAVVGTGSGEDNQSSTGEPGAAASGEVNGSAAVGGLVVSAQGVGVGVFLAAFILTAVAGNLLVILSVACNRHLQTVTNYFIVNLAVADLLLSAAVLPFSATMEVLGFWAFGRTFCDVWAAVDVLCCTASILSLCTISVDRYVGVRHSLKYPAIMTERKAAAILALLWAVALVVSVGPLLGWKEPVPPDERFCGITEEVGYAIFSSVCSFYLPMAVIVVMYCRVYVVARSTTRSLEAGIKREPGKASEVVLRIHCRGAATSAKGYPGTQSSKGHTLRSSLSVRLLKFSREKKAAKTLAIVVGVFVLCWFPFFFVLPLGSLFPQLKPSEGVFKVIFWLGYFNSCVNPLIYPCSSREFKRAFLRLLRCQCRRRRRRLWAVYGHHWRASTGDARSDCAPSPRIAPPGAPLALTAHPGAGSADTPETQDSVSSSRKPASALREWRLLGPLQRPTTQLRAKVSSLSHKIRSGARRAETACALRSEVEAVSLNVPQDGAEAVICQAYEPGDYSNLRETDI
T2 sequence (P43140 whole entry): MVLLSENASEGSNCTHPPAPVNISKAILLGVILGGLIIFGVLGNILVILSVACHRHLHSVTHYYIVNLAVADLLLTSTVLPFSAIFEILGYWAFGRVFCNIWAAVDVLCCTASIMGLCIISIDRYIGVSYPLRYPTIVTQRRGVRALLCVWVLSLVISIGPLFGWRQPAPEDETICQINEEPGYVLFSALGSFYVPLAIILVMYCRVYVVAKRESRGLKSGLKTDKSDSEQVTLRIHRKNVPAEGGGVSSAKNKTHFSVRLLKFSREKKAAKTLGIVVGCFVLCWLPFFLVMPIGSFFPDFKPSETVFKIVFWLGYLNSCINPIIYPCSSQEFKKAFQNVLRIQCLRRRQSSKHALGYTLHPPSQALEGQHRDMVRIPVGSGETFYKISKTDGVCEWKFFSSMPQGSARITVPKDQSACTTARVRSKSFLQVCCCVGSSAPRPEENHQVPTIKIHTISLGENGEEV

[8] = molecular target: T3, Adrenergic receptor alpha-2 (Rattus norvegicus, UniProt P22086+P19328+P22909); assay: Inhibition of saturable binding of [3H]idazoxan to alpha2-site in rat cerebral cortical membranes.; assay type: cell membranes, Membrane
T3 sequence (P22086 whole entry): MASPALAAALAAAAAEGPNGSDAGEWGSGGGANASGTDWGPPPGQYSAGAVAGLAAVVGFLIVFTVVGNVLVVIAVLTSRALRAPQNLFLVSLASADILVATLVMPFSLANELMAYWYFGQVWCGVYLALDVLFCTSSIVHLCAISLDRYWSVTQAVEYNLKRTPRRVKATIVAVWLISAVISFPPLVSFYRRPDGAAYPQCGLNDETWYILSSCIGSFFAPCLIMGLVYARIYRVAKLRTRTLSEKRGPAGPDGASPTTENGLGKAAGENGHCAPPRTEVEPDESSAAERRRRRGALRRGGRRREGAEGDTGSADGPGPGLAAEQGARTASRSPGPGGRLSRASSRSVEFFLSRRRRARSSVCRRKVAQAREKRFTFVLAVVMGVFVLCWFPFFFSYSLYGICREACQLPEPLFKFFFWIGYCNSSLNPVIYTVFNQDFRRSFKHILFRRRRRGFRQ
T3 sequence (P19328 whole entry): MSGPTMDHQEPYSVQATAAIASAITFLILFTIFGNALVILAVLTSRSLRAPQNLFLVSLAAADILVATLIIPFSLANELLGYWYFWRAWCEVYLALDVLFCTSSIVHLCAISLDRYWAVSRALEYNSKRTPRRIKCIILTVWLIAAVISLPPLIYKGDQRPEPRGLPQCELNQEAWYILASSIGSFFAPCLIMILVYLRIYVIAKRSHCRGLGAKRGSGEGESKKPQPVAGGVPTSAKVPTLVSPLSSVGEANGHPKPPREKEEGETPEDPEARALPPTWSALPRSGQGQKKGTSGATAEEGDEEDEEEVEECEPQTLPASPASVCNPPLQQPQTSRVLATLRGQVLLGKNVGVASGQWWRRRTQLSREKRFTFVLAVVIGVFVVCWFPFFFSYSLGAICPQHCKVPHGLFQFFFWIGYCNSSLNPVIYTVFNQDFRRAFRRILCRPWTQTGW
T3 sequence (P22909 whole entry): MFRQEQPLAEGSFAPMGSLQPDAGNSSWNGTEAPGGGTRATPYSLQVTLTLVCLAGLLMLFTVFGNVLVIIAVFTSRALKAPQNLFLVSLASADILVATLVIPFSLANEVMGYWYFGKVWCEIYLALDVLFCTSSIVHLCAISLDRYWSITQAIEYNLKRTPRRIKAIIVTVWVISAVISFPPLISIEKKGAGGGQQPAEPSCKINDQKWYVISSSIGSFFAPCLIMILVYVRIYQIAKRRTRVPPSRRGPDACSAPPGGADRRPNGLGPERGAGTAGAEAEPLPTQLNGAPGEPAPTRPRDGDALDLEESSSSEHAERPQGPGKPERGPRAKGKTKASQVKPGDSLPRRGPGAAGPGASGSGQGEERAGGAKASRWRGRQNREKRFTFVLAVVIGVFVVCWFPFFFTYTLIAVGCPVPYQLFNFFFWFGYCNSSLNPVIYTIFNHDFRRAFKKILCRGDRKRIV

[9] = molecular target: T1, Adrenergic receptor alpha-2 (Rattus norvegicus); assay: Antagonism at alpha-2 adrenergic receptor, determined as dose required to produce a two fold shift of the dose-response curve to UK-14304 on the twitch response in rat vas deferens; assay type: functional, tissue-based
Summary of the method: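 Pithed rats, iv. Antagonist given before a cumulative dose-response curve to UK-14,304 on the vas deferens twitch response. DR2 is the antagonist dose (μg/kg) giving a twofold shift of the curve. Separate groups of rats (n = 4-6).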

Rattus norvegicus [10] = assay: In vivo antagonist dose producing two fold shift of cirazoline in pithed rats. (postjunctional); AG- agonist; assay type: functional, organism-based; details: filed as agonist; summary of the method: as §2
Rattus norvegicus [11] = assay: In vivo antagonist dose producing two fold shift of UK-14,304 in pithed rats. (prejunctional)
Rattus norvegicus [12] = assay: In vivo dose required to inhibit vas deferens contraction by 25% after pretreatment with prazosin in pithed rats. (prejunctional); ant- antagonist; assay type: functional, organism-based; details: filed as antagonist; summary of the method: as §1
[13] = test system: Adrenergic receptor alpha-1 (Rattus norvegicus); assay: […] towards alpha-1 adrenergic receptor determined as the dose required to produce a two fold shift of the cirazoline on diastolic blood pressure (in vitro); details: Artery

Row | Compound | ED25 (Rattus norvegicus [1]) [µg/kg] | ED40 (Rattus norvegicus [2]) [µg/kg] | Prejunctional agonist potency [3] | ED40 (Rattus norvegicus [4]) | Postjunctional agonist potency [5] | Prejunctional antagonist potency [6] | Ki [7] [nM] | Ki [8] [nM] | Prejunctional antagonist potency [9] | ED40 (Rattus norvegicus [10]) | DR2 (Rattus norvegicus [11]) [mg/kg] | ED25 (Rattus norvegicus [12]) | Postjunctional antagonist potency [13]
1 | CN1c2cccc(O)c2CC1C1=NCCN1 (stereo not given) | 0.2 | 0.3 | 0.16 | Agonist | 6.7 | Agonist |  |  |  |  |  |  | 
2 | CNC[C@H](O)c1cccc(O)c1 [PHENYLEPHRINE] |  | 0.9 |  |  |  |  |  |  |  |  |  |  | 
3 | CCN1c2ccccc2CC1C1=NCCN1 (stereo not given) |  | 3.3 | 0 |  | 1.4 |  | 3.72 | 0.24 | 9.1 | Agonist | 0.0016 | Antagonist | 
4 | CN1c2ccc(Cl)cc2CC1C1=NCCN1 (stereo not given) |  | 14.3 | 0 |  | 2 |  |  |  | 6.8 | Agonist | 0.0127 | Antagonist | 
5 | CCCN1c2ccccc2CC1C1=NCCN1 (stereo not given) |  | 3.8 | 0 |  | 3.9 |  | 3.7 | 0.96 | 3.2 | Agonist | 0.0071 | Antagonist | 
6 | Cl.c1ccc(N2c3ccccc3CC2C2=NCCN2)cc1 (stereo not given) |  | 1.1 | 0 |  | 5.3 |  | 8.4 | 3 | 0.5 | Agonist | 0.0094 | Antagonist | 
7 | c1ccc2c(c1)CC(C1=NCCN1)C2 |  |  | 0 |  | 0 |  |  |  | 0.4 |  |  |  | 0.8
8 | CCC1(C2=NCCN2)Cc2ccccc2N1C (stereo not given) |  |  | 0 |  | 0 |  |  |  | 0.005 |  |  |  | < 0.012
9 | c1ccc2c(c1)CC(C1=NCCN1)O2 (stereo not given) |  |  | 0 |  | 0.01 |  |  |  | 1.7 |  |  |  | 0.16
10 | CN1c2cccc(F)c2CC1C1=NCCN1 (stereo not given) | 0.8 |  | 1 | Agonist | 6 | Agonist |  |  |  |  | 0.0008 |  | 
11 | COc1cccc2c1CC(C1=NCCN1)N2C (stereo not given) |  |  | 0 |  | 0.62 |  |  |  | 0.27 |  |  |  | 
12 | c1ccc(COCCN2c3ccccc3CC2C2=NCCN2)cc1 (stereo not given) |  |  | 0 |  | 0 |  |  |  | 0.05 |  |  |  | 18
13 | Nc1cc(Cl)c(N=C2NCCN2)c(Cl)c1 [APRACLONIDINE] | 0.4 | 0.7 |  |  |  |  |  |  |  |  |  |  | 
14 | COc1cccc2c1N(C)C(C1=NCCN1)C2 (stereo not given) |  |  | 0.4 |  | 8 | Agonist |  |  |  |  |  |  | 
15 | CCN1c2ccc(Cl)cc2CC1C1=NCCN1 (stereo not given) |  | 4.2 | 0 |  | 5 |  |  |  | 8 | Agonist | 0.0059 | Antagonist | 
16 | CN1c2cccc(Br)c2CC1C1=NCCN1 (stereo not given) | 1.1 | 0.3 | 0.34 |  | 3.4 | Agonist |  |  |  |  |  |  | 
17 | CN1c2c(Cl)cccc2CC1C1=NCCN1 (stereo not given) | 2.2 | 1.4 | 0.3 |  | 3.5 | Agonist |  |  |  | Agonist |  |  | 
18 | CCN1c2ccccc2CC1(C)C1=NCCN1 (stereo not given) |  |  | 0 |  | 0.03 |  |  |  | 0.1 |  |  |  | 
19 | CN1c2cc(Cl)ccc2CC1C1=NCCN1 (stereo not given) |  |  | 0.019 |  | 0.67 | Agonist |  |  |  |  |  |  | 
